The values that follow come from ChEMBL document CHEMBL1135421, “2-(Anilinomethyl)imidazolines as alpha1 adrenergic receptor agonists: the discovery of alpha1a subtype selective 2'-alkylsulfonyl-substituted analogues” (J Med Chem, 2002).

What all share (type): functional
The target in assay [1] is T1, Alpha-1D adrenergic receptor (Homo sapiens, UniProt P25100).
T1 sequence (P25100 whole entry): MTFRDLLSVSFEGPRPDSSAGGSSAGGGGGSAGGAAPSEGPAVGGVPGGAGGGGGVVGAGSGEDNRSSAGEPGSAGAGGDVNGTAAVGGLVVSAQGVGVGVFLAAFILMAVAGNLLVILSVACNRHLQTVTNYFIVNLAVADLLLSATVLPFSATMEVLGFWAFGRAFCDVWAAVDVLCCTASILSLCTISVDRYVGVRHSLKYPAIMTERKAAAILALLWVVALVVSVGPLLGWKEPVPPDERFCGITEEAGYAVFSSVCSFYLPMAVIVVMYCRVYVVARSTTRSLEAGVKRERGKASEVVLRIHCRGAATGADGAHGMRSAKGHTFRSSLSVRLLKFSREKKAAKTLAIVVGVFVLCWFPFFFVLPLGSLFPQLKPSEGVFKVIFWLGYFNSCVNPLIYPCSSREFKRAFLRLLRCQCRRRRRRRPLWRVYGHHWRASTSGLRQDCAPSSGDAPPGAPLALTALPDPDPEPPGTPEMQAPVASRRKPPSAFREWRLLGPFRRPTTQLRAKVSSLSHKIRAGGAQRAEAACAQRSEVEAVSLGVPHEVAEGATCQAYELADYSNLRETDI
Put plainly: Agonist potency at Alpha-1D adrenergic receptor assayed in rat-1 fibroblasts. In a few lines:
(§1)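 Rat-1 fibroblasts expressing human α1a/α1b/α1d, grown in DMEM with 10% heat-inactivated FBS and 0.6 mg/mL G418, plated 6000 cells/well and cultured 48 h at 37 °C. Loaded 2 h at 37 °C with Calcium Green (4 μM), 0.2% pluronic acid and 2.5 mM probenecid in HEPES buffer pH 7.4. FLIPR read at room temperature: 10 s baseline, then 50 s after compound. 11-point curves as % of 40 μM phenylephrine response, top concentration typically 5 μM.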

The target of assay [2] is T2, Alpha-1A adrenergic receptor (Homo sapiens, UniProt P35348).
T2 sequence (P35348 whole entry): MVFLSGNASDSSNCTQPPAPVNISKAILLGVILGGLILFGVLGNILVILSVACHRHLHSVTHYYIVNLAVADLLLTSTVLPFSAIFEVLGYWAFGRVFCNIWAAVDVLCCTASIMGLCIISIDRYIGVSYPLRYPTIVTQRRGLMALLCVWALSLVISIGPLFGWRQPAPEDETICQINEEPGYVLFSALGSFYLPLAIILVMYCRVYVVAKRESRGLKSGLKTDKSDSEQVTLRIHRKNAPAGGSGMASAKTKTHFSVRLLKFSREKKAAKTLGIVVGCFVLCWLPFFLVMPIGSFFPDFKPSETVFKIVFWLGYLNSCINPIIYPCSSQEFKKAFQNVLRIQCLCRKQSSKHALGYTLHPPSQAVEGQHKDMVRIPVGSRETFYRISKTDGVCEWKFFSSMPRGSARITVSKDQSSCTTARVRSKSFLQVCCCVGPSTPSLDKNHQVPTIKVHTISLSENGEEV
As to the kind of experiment: Agonist potency at Alpha-1A adrenoceptors assayed in rat-1 fibroblasts expressing human Alpha-1A. In a few lines: as §1

Assay [3] has as its target T3, Alpha-1B adrenergic receptor (Homo sapiens) (UniProt P35368).
T3 sequence (whole entry): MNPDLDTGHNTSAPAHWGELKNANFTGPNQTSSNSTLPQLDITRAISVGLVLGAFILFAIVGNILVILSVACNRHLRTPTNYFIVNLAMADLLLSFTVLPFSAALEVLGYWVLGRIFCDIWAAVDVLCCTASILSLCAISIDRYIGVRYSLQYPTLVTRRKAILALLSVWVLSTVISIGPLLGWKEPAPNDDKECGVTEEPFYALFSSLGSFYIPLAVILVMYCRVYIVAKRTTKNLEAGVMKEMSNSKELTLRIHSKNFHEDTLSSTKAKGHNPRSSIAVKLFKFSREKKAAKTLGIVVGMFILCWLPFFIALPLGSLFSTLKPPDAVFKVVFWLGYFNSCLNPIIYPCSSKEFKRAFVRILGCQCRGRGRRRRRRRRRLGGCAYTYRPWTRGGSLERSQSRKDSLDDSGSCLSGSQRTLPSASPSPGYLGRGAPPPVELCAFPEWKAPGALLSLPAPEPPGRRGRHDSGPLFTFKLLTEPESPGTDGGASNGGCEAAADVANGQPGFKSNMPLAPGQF
As to the kind of experiment: Agonist potency at Alpha-1B adrenergic receptor assayed in rat-1 fibroblasts expressing human Alpha-1B adrenergic receptor. In a few lines:
as §1

Regarding `CSc1ccccc1NCC1=NCCN1`, the EC50 (in general, the concentration giving half of the maximal effect) was 8.91 nM in assay [1] and 4.57 nM in assay [2].

As to `CCCS(=O)(=O)c1ccccc1NCC1=NCCN1`, the pEC5 in assay [3] is less than 4.
